Experimental data from the EternaBench riboswitch data.

Test system: MS2 coat protein
Experiment: apparent Kd, MS2 coat protein; higher = weaker binding; RNA-MaP array; FMN 200 µM where present
Summary of the method: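 The apparent Kd is the median of filtered binding-curve fits, one per cluster, to green signal normalised to red-channel RNA signal and control-cluster median Fmax. The clusters were on Illumina sequencing chips, and stalled E. coli RNA polymerase had transcribed the designs on them. Titration used SNAP-549-labelled MS2 coat protein from 0.7 or 1.5 nM, doubling to 3 µM, without and then with constant ligand, in 100 mM Tris-HCl pH 7.5, 80 mM KCl, 4 mM MgCl2, BSA, DTT, yeast tRNA and Tween-20.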

[1] = designed as: OFF switch for flavin mononucleotide, no ligand
[2] = ligand present: flavin mononucleotide, designed as: OFF switch for flavin mononucleotide
[3] = designed as: ON switch for flavin mononucleotide, no ligand
[4] = ligand present: flavin mononucleotide, designed as: ON switch for flavin mononucleotide

Sequence | apparent Kd [1] [µM] | apparent Kd [2] [µM] | apparent Kd [3] [µM] | apparent Kd [4] [µM]
ACUAAACGAGGAUAUACUGACAGGCCUCAGACAUACAUCAAACAUGAGGAUCACCCAUGUAGAAGGCGUAAACU | 0.0372 | 0.0367 |  | 
UUGGCGACGUAGAAGGGUGACAUGAGGAUCACCCAUGUGCCGAUAUGUCUCGAGAUAUGUCGGCCACAGGAUAUACGUGCCAUC |  |  | 0.0617 | 0.0385
AGAAACUACGAGAAGGACAUGAGGAUCACCCAUGUUUCCACUUAGUGGUAUGUAGGAUAUCGUAGUUUCAGGAUCGUGAGAUCA | 0.00581 | 0.00639 |  | 
AAGCUGUGAGGAUAUACAUGAGGAUCACCCAUGUUAAGGAAGUCUUGGUUAAUUUGGAGUAGAAGGCGCUUAUU | 0.0309 | 0.0255 |  | 
AAAGUACAUGAGGAUCACCCAUGUUGAAAAAAUCGAGGAUAUGCGAAAAAAAAAAAAAAAGCAGAAGGUGAAAAAA |  |  | 0.049 | 0.0424
CCCAUCGCAUGAGGAUAUGGUCAGCUUUGCUGACCAGAAGGCAUGUCAUAAGACAUGAGGAUCACCCAUGUAGUUAAGAUGGGA |  |  | 0.654 | 0.0483
AGUGUCAUCGAGAAGGCCUCAACAUGAGGAUCACCCAUGUUGCAAAAUGGGAGGAUAUCGCGCGAAAAGCUACGUUUCGUAGCA |  |  | 0.0289 | 0.0116
GUAGCAUACCAAGGAUAUUUAGGGCUUUGAUAGACAUGAGGAUCACCCAUGUGGCGUUAGUCAAGGGAGAAGGUGGUAUGCUAC |  |  | 0.0226 | 0.0145
CUAGCAACAUGAGGAUCACCCAUGUAGGAUAUCGCUAUUGUAAUCAUGAAACAUGAUUACAAUAGCGAGAAGGACAUAUGCUAU | 0.00833 | 0.00983 |  | 
GGAUAUGUCGUCUACAUGAGGAUCACCCAUGUCGAUAGACAUGAGGAUAUCGAUAAGAAUUGUAUCGAGAAGGUAUGUAGGUCC |  |  | 0.023 | 0.0302
CACAUUUUAACAGGAUAUGUAAGGUUGUUUAUUAUUGCAUUUACAAUUAUUACAGAAGGGUUAUACAUGAGGAUCACCCAUGUG |  |  | 0.0153 | 0.0155
CCAAGCUGUGUGAGGAUAUGCUGGUCCUUGGAUCAGCAGAAGGCACAUGAGGAUCACCCAUGUGAAAAGCUUGG | 0.0151 | 0.0521 |  | 
GCGUUACAUGAGGAUCACCCAUGUGAGGAUAUGGUGCGGUACUGUCCUGUCGCGUACUCCAGAAGGCACGGGUG | 0.15 | 0.0853 |  | 
AAGAAGUGAGGAUAUCGAAGACAGACGAAAAGUCUGUCAAACGAGAAGGCACAUGAGGAUCACCCAUGUAAGAA | 0.0259 | 0.0353 |  | 
GUCAGCUCGUGAGGAUAUACAUGUGCUGGAUACAGCACUAUUGUGUUCACAUGAGGAUCACCCAUGUAGAAGGCACGAGCUGAU | 0.0177 | 0.0873 |  | 
CGAUAUUAUGCAGGAUAUCUUCCUUGAAUGAGGAGAGAAGGGCAUAGGGAGACAUAAGCCUUAUUACAUGAGGAUCACCCAUGU | 0.0107 | 0.00883 |  | 
UGUCAUUUACAGAAGGGUAGUUGGGUUUUACAUGAGGAUCACCCAUGUUUUACAGGAUAUGUGUUUUGUUAAUAUUAAAGUUCA | 0.0729 | 0.113 |  | 
GGCGACCUAGGAUAUACAUGAGGAUCACCCAUGUUUAUCUAUUAGAUGAAGACGGGUUGUAGAAGGAGGAUAUU | 0.0155 | 0.0182 |  | 
AAGAAGUCAGGAUAUCCAGCUCGUCACUUGCGUGAUGAGUUGGAGAAGGGACAUGAGGAUCACCCAUGUAAAGU | 0.0569 | 0.0555 |  | 
AAUUCGUCAGGAUAUGCAUGUAAUUGUUACAUUUCGCCGUUGCAGAAGGGACAUGAGGAUCACCCAUGUAAGUC | 0.0328 | 0.0349 |  | 
GCACUUCGGCAGAAGGGACUAAGGGUAUGGUAGUCAGGAUAUGCAGGGUGGGCGUUUCACAUGAGGAUCACCCAUGUAGGACCA |  |  | 0.0211 | 0.00778
CCCAUGUCAGGAUAUCUAAGAGAGGGCCAGCCCUCUCCUCCGGAGAAGGGACAUGAGGAUCACCCAUGUAAAAC | 0.129 | 0.0255 |  | 
AGAUUCAUGGCCCGUUUGGGCUCACAUGAGGAUCACCCAUGUGAGGAUAUGACGUACCUGACUCGUCAGAAGGCGCAUGCGAAA | 0.00748 | 0.0157 |  | 
GUAGAGUAAGGAUAUGGUGAAUAGGAUAGAAUGGUUAGAAAUCAGAAGGUACAUGAGGAUCACCCAUGUAAUGU | 0.023 | 0.0224 |  | 
ACCUCACAUGAGGAUCACCCAUGUCAGGAUAUACGAAGGUAUAGCGCCGAAUACUGAAGUAGAAGGGACAGGCA | 0.0269 | 0.0769 |  | 
UGGAACUAGGGAGGAUAUGGGAAGAUACAUGAGGAUCACCCAUGUUUAAGAAUGCCGAGAGGCAACUAGAAGGCCCUAGUACCU |  |  | 0.454 | 0.0203
GUAACAUGAGGAUCACCCAUGUAUAGAACACUCAAUAGAUCUGAGGAUAUAGUGGAAUUUACACACUAGAAGGCAGUGGGUACA |  |  | 0.0539 | 0.0319
GUGGGAAUCACAGGAUAUACAUGCGCCGCUUCGUUCUACAUGAGGAUCACCCAUGUGUGGUCCGUGUAGAAGGGUGUUUGUUAC |  |  | 0.031 | 0.0108

Sequence | apparent Kd [1] [µM] | apparent Kd [2] [µM] | apparent Kd [3] [µM] | apparent Kd [4] [µM]
AUACCUUAUGAGAAGGCGGUCAUGAAACAUGAUCGAGGAUAUCAUGUAAACAUGAGGAUCACCCAUGUAUGGGUAUUAUGGUAG |  |  | 0.0617 | 0.0123
GACGUGUGAGGAUAUGCCGUGCCGGUCCGGAAGGUUCGGGUGCAGAAGGCACAUGAGGAUCACCCAUGUGUAAG | 0.0234 | 0.0325 |  | 
AUCUGGUCCUUACGCCCACAUGAGGAUCACCCAUGUCAGGCACAGGAUAUCCCGGGAGCUUUGGUGGAGAAGGGUGCCCUUGGG | 0.0556 | 0.1 |  | 
UGUCGGAGCAGAGGAUAUUACAUGAGGAUCACCCAUGUAUGAACCAAUAGCUGGAAACAGCAACGUAAGAAGGCUGCUCCGACA | 0.00675 | 0.0473 |  | 
AGCAGGUGAGGAUAUCGAUUAAGAUUAACAUUAUUAUUAAACGAGAAGGCACAUGAGGAUCACCCAUGUAAGGA | 0.0299 | 0.0413 |  | 
UUGGACGUCGUAGGAUAUGUAGGAUAUUCCUACAUGAGGAUCACCCAUGUUGACCUGGAAGAAGGACAGAAGGACGAUGUCCAU |  |  | 0.0642 | 0.00464
GUAGCAUUGUGAGGAUAUCCAUAUCCGAAAGGGACAUGAGGAUCACCCAUGUCGCGAAAGCGGUGGGAGAAGGCACUAUGCUAC |  |  | 0.00431 | 0.00403
GGUACUCAAAGAGUACCAAUACGAACAUGAGGAUCACCCAUGUAGGAUAUGCUACUCAAAGAGUAGCAGAAGGAUAUGAUGUAU | 0.0397 | 0.0449 |  | 
AAAAUAGCAGGAUAUACAUGAGGAUCACCCAUGUUUAUUGGGCACUUGCUGACGUCGUGUAGAAGGGUUACGAC | 0.0205 | 0.0188 |  | 
CUAUGAGCGAUAGGAUAUACUGAGAUUGAGUGGGUAGAAGGAUCGAUCGUGUAGAAGACAUGAGGAUCACCCAUGUUACGGGCC |  |  | 0.115 | 0.147
CUGGUUCUCGUAGGAUAUGUAGGAUAUGCCUACAUGAGGAUCACCCAUGUUCGCAUGGCAGAAGGACAGAAGGACGAUCACCAC |  |  | 0.323 | 0.0207
AAUAAGGGAGGAUAUGCGGAACGGUUUGUUCUCAGUGAGGCACAUGAGGAUCACCCAUGUAGAAGGCCCGGCAA | 0.0138 | 0.0931 |  | 
GGAUGACAAAGUCAUCCAAAUCGAACAUGAGGAUCACCCAUGUAGGAUAUGCUACUCAAAGAGUAGCAGAAGGACAUGUGCUUU | 0.0371 | 0.196 |  | 
AUAGCAACAUGAGGAUCACCCAUGUAGGAUAUCGCUAUUGUAAUCAUGAAACAUGAUUACAAUAGCGAGAAGGACAUAUGCUAU | 0.00651 | 0.00975 |  | 
CGUUGAUAAUAUCUUCACAUGAGGAUCACCCAUGUCGCUCGACAGGAUAUAUUUGAGUUGUUUAAGUAGAAGGGUCGCAGAUGC |  |  | 0.148 | 0.136
GUCAGCUCGUGAGGAUAUACAUGUGCUGGAGACAGCAUUAAAUUUUUCACAUGAGGAUCACCCAUGUAGAAGGCACGAGCUGAU | 0.0184 | 0.0494 |  | 
UACGGACAUGAGGAUCACCCAUGUGAGGAUAUCGGUACCGAUAGCAUAAUAUAAUCGGCGAGAAGGCACAGCGU | 0.0327 | 0.0428 |  | 
ACAUGAGGAUCACCCAUGUAUUACAUGGUUAAGUUUAUUAACAGAAGGCGAAAAUACCACUUUUUCGAGGAUAUGUUUUCUAUA | 0.0474 | 0.0616 |  | 
GGAAAAUGAGGAUAUACAUGUUUGAUACCUCUACGCCCGCAACAUGAGGAUCACCCAUGUAGAAGGCAUGAAAA | 0.0154 | 0.0442 |  | 
CUCAUGUAAGGAUAUCAGUAGUAAAAAAAUAAAAUUACUACUGAGAAGGUACAUGAGGAUCACCCAUGUAUCUU | 0.0848 | 0.0725 |  | 
AGAAAUUAGUGAGGAUAUGCAUAAUAUUUAGCUGCAGAAGGCACGGACCACAAGACAUGAGGAUCACCCAUGUGGUAUAUAGAU | 0.0249 | 0.0309 |  | 
GCCGAUUAAGUGAGGAUAUACCUAUGGAUACAUAGGUAGAAGGCACAUGAGGAUCACCCAUGUUCCUUAACGGC | 0.0112 | 0.03 |  | 
UGGUACUAGGGAGGAUAUGGGAAGAUACAUGAGGAUCACCCAUGUUUAAGAAUGCCGAGAGGCAAUUAGAAGGCCCUAGUACCU |  |  | 0.983 | 0.148
AGUAGAUCAGGAUAUACAUAAAUGAUAAUUAUGUACCUUCUACAUGAGGAUCACCCAUGUAGAAGGGAUCUACA | 0.0131 | 0.0119 |  | 
AAACCACAUGAGGAUCACCCAUGUCAUAACCGUAGGGAGAAGAGAAGGGUGAGGGUGUAGCCUGCACAGGAUAUCUAGUGCCUC |  |  | 0.228 | 0.174
GUAAAGUGAGGAUAUGGUAAAGUAAGUAUGUAGUAAGUAAUCCAGAAGGCACAUGAGGAUCACCCAUGUAAAUG | 0.03 | 0.0323 |  | 
GCCAUCACGUGAGGAUAUGCUCCCGUUUCGGGAGCAGAAGGCAUGUCAUAAGACAUGAGGAUCACCCAUGUAGUUAAGAUGGCA |  |  | 0.317 | 0.012
